One series deals with Trypanosoma brucei. The series is described as follows: Antitrypanosomal activity against Trypanosoma brucei Lister 427 bloodstream forms assessed as inhibition of parasite growth at 25 uM incubated for 48 hrs by ATP-bioluminescence cell viability assay. The conditions noted are these: Lister 427, 48 h, read-out: GI. In kind it is functional. The procedure, abridged:
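Bloodstream-form Lister 427 cells grown in HMI-19, seeded at 3000 cells/mL; compound added as 100-fold intermediate dilution, final DMSO 0.1%. After 48 h culture, viability read by CellTiter-Glo ATP-bioluminescence. Tested 0.0038–25 µM in 3-fold steps, triplicate; no-cell and DMSO-only controls (0% and 100% viability) per plate; value is percent inhibition at 25 µM.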

The nature of series [1]: Half life in mouse pooled liver microsomes at 1 uM in presence of NADPH by LC/MS/MS method. The class given is ADME, microsome. The conditions noted are these: pooled liver microsomes. (Liver microsomes are a subcellular fraction often used to study metabolism.)
The nature of series [2]: Half life in human pooled liver microsomes at 1 uM in presence of NADPH by LC/MS/MS method. In kind it is ADME, microsome. To be noted: pooled liver microsomes.
Series [3] in a line: Inhibition of Trypanosoma brucei AdoMetDC pre-incubated for 30 mins before AdoMet substrate addition by RapidFire-mass spectrometry.

Structures are written as SMILES.

For orientation: half-life means the time in which the quantity being followed falls by half. As a reminder, the IC50 is the concentration at which inhibition is half-maximal.

In the case of `CC(=O)Oc1cc(C)cc(C)c1C(C)(C)CC(=O)NC/C=C\CN(C)C[C@H]1O[C@@H](n2cnc3c(N)ncnc32)[C@@H]2OC(C)(C)O[C@@H]21`, the inhibition of growth at 25 µM in the series with Trypanosoma brucei was determined as 44%. The half-life at 1 µM in series [1] and in series [2] was at most 2.5 min each time. Further, the IC50 in series [3] is over 50 µM.

These data come from ChEMBL document CHEMBL4043178, “Synthesis and evaluation of analogs of 5'-(((Z)-4-amino-2-butenyl)methylamino)-5'-deoxyadenosine (MDL 73811, or AbeAdo) - An inhibitor of S-adenosylmethionine decarboxylase with antitrypanosomal activity” (Bioorg Med Chem, 2017).
